Assay results published in ChEMBL document CHEMBL4422627, “Discovery of potent, orally bioavailable ERK1/2 inhibitors with isoindolin-1-one structure by structure-based drug design” (Eur J Med Chem, 2019).
The source made the active and inactive calls. The calls are words filed in the database; no cut-off is given here.

Assays:
[1] = biological target: Mitogen-activated protein kinase 1 (Homo sapiens, UniProt P28482); test: Inhibition of ERK2 (unknown origin) using […] as substrate after 40 mins by ADP-Glo luminescence assay
[2] = MRT (0 to t) in Sprague-Dawley rat at 50 mg/kg, po by LC/MS/MS analysis; format: ADME, organism-based; conditions: in vivo
Outline: (§1)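 Sprague-Dawley rats dosed intravenously at 5 mg/kg or orally at 50 mg/kg; pharmacokinetic parameters derived from the plasma concentration data.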

[3] = Half life in Sprague-Dawley rat at 50 mg/kg, po by LC/MS/MS analysis; format: ADME, organism-based; conditions: in vivo; outline: as §1
[4] = Oral bioavailability in Sprague-Dawley rat at 50 mg/kg by LC/MS/MS analysis; format: ADME, organism-based; conditions: in vivo; outline: as §1
[5] = AUC (0 to t) in Sprague-Dawley rat at 50 mg/kg, po by LC/MS/MS analysis; format: ADME, organism-based; conditions: in vivo; outline: as §1
[6] = Cmax in Sprague-Dawley rat at 50 mg/kg, po by LC/MS/MS analysis; format: ADME, organism-based; parameters: dose 50 mg/kg, route oral; conditions: in vivo; outline: as §1
[7] = biological target: Mitogen-activated protein kinase 3 (Homo sapiens, UniProt P27361); test: Inhibition of ERK1 (unknown origin) using […] as substrate after 40 mins by ADP-Glo luminescence assay
K562 = test: Antiproliferative activity against human K562 cells after 72 hrs by MTT assay; format: functional, cell-based; conditions: K562, 72 h
HCT-116 [8] = test: Antiproliferative activity against human HCT116 cells after 72 hrs by MTT assay; format: functional, cell-based; conditions: HCT-116, 72 h
WM 266-4 = test: Antiproliferative activity against human WM266.4 cells after 72 hrs by MTT assay; format: functional, cell-based; conditions: WM 266-4, 72 h
COLO 205 = test: Antiproliferative activity against human COLO205 cells after 72 hrs by MTT assay; format: functional, cell-based; conditions: COLO 205, 72 h
SW626 = test: Antiproliferative activity against human SW626 cells after 72 hrs by MTT assay; format: functional, cell-based; conditions: SW626, 72 h
[9] = biological target: T1, Mitogen-activated protein kinase; ERK1/ERK2 (Homo sapiens) (UniProt P27361+P28482); test: Inhibition of ERK1/2 phosphorylation at Thr202/Tyr204 residues in human HCT116 cells by Western blot analysis; format: cell-based
Outline: (§2)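 Phosphorylation of ERK1/2 and RSK in HCT116 cells measured by western blot over a range of compound concentrations; means ± SD of three independent experiments, each condition run in triplicate.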

HCT-116 [10] = test: Induction of apoptosis in human HCT116 cells assessed as increase in condense bright apoptotic nuclei formation at 1 uM by Hoechst 33258 staining-based assay; format: functional, cell-based
Outline: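 After compound incubation, HCT116 cells stained with Hoechst 33258 and examined for condensed, bright apoptotic nuclei; n=3 per group.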

[11] = biological target: T1, Mitogen-activated protein kinase; ERK1/ERK2 (Homo sapiens); test: Inhibition of ERK1/2 in human HCT116 cells assessed as reduction in RSK phosphorylation at Thr359/Ser363 residues by Western blot analysis; format: cell-based; outline: as §2
NCM460 = test: Cytotoxicity against human NCM460 cells assessed as reduction in cell viability at 10000 nM after 72 hrs by MTT assay; format: cell-based; conditions: ncm460, 72 h, 10 µM
HCT-116 [12] = test: Induction of apoptosis in human HCT116 cells assessed as necrotic cells at 1 uM after 72 hrs by annexin V-FITC and propidium iodide staining based flow cytometric analysis (reference value: 0.21%); format: functional
Outline: (§3)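 HCT116 cells treated with compound, PI-stained, and analysed for apoptosis by flow cytometry; means ± SD of three independent experiments, each condition in triplicate.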

HCT-116 [13] = test: Cell cycle arrest in human HCT116 cells assessed as accumulation at G2/M phase at 1 uM after 72 hrs by annexin V-FITC and propidium iodide staining based flow cytometric analysis (reference value: 43.5%); format: functional
HCT-116 [14] = test: Cell cycle arrest in human HCT116 cells assessed as accumulation at G0/G1 phase at 1 uM after 72 hrs by annexin V-FITC and propidium iodide staining based flow cytometric analysis (reference value: 44.3%); format: functional
HCT-116 [15] = test: Induction of apoptosis in human HCT116 cells assessed as viable cells at 1 uM after 72 hrs by annexin V-FITC and propidium iodide staining based flow cytometric analysis (reference value: 94.3%); format: functional; conditions: HCT-116, 72 h, read-out: Activity; outline: as §3
HCT-116 [16] = test: Induction of apoptosis in human HCT116 cells assessed as late apoptotic cells at 1 uM after 72 hrs by annexin V-FITC and propidium iodide staining based flow cytometric analysis (reference value: 1.20%); format: functional; outline: as §3
[17] = Toxicity against Balb/c nude mouse xenografted with human HCT116 cells assessed as reduction in body weight at 50 mg/kg, po qd for 30 days and measured every 3 days; format: organism-based; conditions: in vivo
Outline: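 HCT-116 xenograft nude mice dosed at 50 mg/kg orally once daily for 30 days; body weight recorded every 3 days.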

HCT-116 [18] = test: Antitumor activity against human HCT116 cells xenografted in Balb/c nude mouse assessed as tumor growth inhibition at 50 mg/kg, po qd for 30 days and measured every 3 days by calliper method relative to control; format: functional; conditions: HCT-116, po, read-out: TGI
Outline: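 Nude mice bearing HCT-116 xenografts; test article given as hydrochloride salt, 50 mg/kg orally once daily for 30 days; efficacy expressed as percent tumor growth inhibition.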

HCT-116 [19] = test: Induction of apoptosis in human HCT116 cells assessed as early apoptotic cells at 1 uM after 72 hrs by annexin V-FITC and propidium iodide staining based flow cytometric analysis (reference value: 3.88%); format: functional; outline: as §3

Mitogen-activated protein kinase 1, sequence (P28482 whole entry): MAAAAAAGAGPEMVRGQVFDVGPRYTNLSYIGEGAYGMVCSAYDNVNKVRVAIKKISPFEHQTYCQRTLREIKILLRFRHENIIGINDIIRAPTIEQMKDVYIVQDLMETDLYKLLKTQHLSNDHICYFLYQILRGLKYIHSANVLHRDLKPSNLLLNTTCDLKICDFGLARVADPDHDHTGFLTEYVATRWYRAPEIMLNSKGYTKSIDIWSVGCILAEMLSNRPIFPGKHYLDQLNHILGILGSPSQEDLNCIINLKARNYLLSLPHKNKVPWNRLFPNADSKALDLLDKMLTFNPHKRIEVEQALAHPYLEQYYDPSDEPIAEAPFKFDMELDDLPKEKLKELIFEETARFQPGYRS
Mitogen-activated protein kinase 3, sequence (P27361 whole entry): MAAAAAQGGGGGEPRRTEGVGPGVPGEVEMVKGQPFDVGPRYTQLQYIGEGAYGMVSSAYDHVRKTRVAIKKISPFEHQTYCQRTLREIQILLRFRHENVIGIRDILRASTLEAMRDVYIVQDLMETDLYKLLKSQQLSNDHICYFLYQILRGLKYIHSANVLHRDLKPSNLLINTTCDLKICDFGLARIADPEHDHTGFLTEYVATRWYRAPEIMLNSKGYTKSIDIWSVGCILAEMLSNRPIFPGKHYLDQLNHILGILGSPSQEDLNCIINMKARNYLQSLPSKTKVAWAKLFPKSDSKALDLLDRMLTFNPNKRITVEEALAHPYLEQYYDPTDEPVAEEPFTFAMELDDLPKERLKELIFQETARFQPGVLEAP
T1 sequence (P27361 whole entry, looked up): as the sequence (P27361 whole entry) above
T1 sequence (P28482 whole entry, looked up): as the sequence (P28482 whole entry) above

O=C1c2cc(-c3ccnc(NC4CCOCC4)n3)ccc2CN1[C@H](CO)c1cccc(Cl)c1
IC50 [1]: 0.8 nM

Cl.O=C1c2cc(-c3ccnc(NC4CCOCC4)n3)ccc2CN1C(CO)c1cccc(Cl)c1 (configuration not stated)
MRT last [2]: 3.4 h
half-life [3]: 3.6 h
bioavailability [4]: 22.5%
AUC(0-t) [5]: 8380 ng·h/mL
Cmax [6]: 1920 ng/mL

Cn1nccc1Nc1nccc(-c2ccc3c(c2)C(=O)N(Cc2cccnc2)C3)n1
IC50 [1]: > 1000 nM

Cn1nccc1Nc1nccc(-c2ccc3c(c2)C(=O)N(C(CO)c2cccc(Cl)c2)C3)n1 (configuration not stated)
IC50 [7]: 3.6 nM
IC50 [1]: 1.9 nM
IC50 (K562): 2930 nM
IC50 (HCT-116 [8]): 251 nM
IC50 (WM 266-4): 217 nM
IC50 (COLO 205): 252 nM
IC50 (SW626): 252 nM

O=C1c2cc(-c3ccnc(NC4CCOCC4)n3)ccc2CN1Cc1ccc(Cl)c(F)c1
IC50 [1]: 17.8 nM

O=C1c2cc(-c3ccnc(NC4CCNC4)n3)ccc2CN1C(CO)c1cccc(Cl)c1 (configuration not stated)
IC50 [1]: > 1000 nM

O=C1c2cc(-c3ccnc(NC4CCOC4)n3)ccc2CN1C(CO)c1cccc(Cl)c1 (configuration not stated)
IC50 [1]: 5.4 nM

Cn1cc(Nc2nccc(-c3ccc4c(c3)C(=O)N([C@@H](CO)c3cccc(Cl)c3)C4)n2)cn1
IC50 [1]: 633 nM

O=C1c2cc(-c3ccnc(NC4CCOCC4)n3)ccc2CN1[C@@H](CO)c1cccc(Cl)c1
IC50 [1]: 201 nM

Cn1cc(Nc2nccc(-c3ccc4c(c3)C(=O)N([C@H](CO)c3cccc(Cl)c3)C4)n2)cn1
IC50 [1]: 1.1 nM

O=C1c2cc(-c3ccnc(NC4CCOCC4)n3)ccc2CN1C(CO)c1ccc(Cl)c(Cl)c1 (configuration not stated)
IC50 [1]: 3.1 nM

O=C1c2cc(-c3ccnc(NC4CCOCC4)n3)ccc2CN1C(CO)c1cccc(Cl)c1 (configuration not stated) [listing 1 of 2 here]
inhibition [9]: Dose-dependent effect
Activity (HCT-116 [10]): Active
inhibition [11]: Dose-dependent effect

CC(C)Nc1nccc(-c2ccc3c(c2)C(=O)N(C(CO)c2cccc(Cl)c2)C3)n1 (configuration not stated)
IC50 [1]: 11.2 nM

O=C1c2cc(-c3ccnc(NC4CCOCC4)n3)ccc2CN1C(CO)c1ccc(Cl)cc1 (configuration not stated)
IC50 [1]: 30.4 nM

Cn1ccc(Nc2nccc(-c3ccc4c(c3)C(=O)N(C(CO)c3cccc(Cl)c3)C4)n2)n1 (configuration not stated)
IC50 [1]: 25.6 nM

Cn1nnnc1Nc1nccc(-c2ccc3c(c2)C(=O)N(C(CO)c2cccc(Cl)c2)C3)n1 (configuration not stated)
IC50 [1]: 19.8 nM

O=C1c2cc(-c3ccnc(Nc4ccncc4)n3)ccc2CN1Cc1cccc(Cl)c1
IC50 [1]: 36.3 nM

Cn1nccc1Nc1nccc(-c2ccc3c(c2)C(=O)N(Cc2ccccn2)C3)n1
IC50 [1]: > 1000 nM

O=C1c2cc(-c3ccnc(NC4CCC(O)CC4)n3)ccc2CN1C(CO)c1cccc(Cl)c1 (configuration not stated)
IC50 [1]: 2.7 nM

O=C1c2cc(-c3ccnc(Nc4nccs4)n3)ccc2CN1C(CO)c1cccc(Cl)c1 (configuration not stated)
IC50 [1]: 22.3 nM

O=C1c2cc(-c3ccnc(NCCO)n3)ccc2CN1C(CO)c1cccc(Cl)c1 (configuration not stated)
IC50 [1]: 17.6 nM

O=C1c2cc(-c3ccnc(NCCCO)n3)ccc2CN1C(CO)c1cccc(Cl)c1 (configuration not stated)
IC50 [1]: 38.4 nM

Cl.O=C1c2cc(-c3ccnc(NC4CCOCC4)n3)ccc2CN1Cc1cccc(Cl)c1
MRT last [2]: 1.2 h
half-life [3]: 0.37 h
bioavailability [4]: 6.9%
AUC(0-t) [5]: 1280 ng·h/mL
Cmax [6]: 747 ng/mL

O=C1c2cc(-c3ccnc(NC4CCOCC4)n3)ccc2CN1Cc1cccc(Cl)c1
IC50 [7]: 3.3 nM
IC50 [1]: 1.6 nM
IC50 (K562): 1550 nM
IC50 (HCT-116 [8]): 150 nM
IC50 (WM 266-4): 220 nM
IC50 (COLO 205): 170 nM
IC50 (SW626): 255 nM

Cn1cc(Nc2nccc(-c3ccc4c(c3)C(=O)N(Cc3cccc(Cl)c3)C4)n2)cn1
IC50 [7]: 21 nM
IC50 [1]: 3.6 nM
IC50 (K562): 2740 nM
IC50 (HCT-116 [8]): 148 nM
IC50 (WM 266-4): 174 nM
IC50 (COLO 205): 204 nM
IC50 (SW626): 209 nM

O=C1c2cc(-c3ccnc(Nc4ncco4)n3)ccc2CN1C(CO)c1cccc(Cl)c1 (configuration not stated)
IC50 [1]: 93.3 nM

Cn1nccc1Nc1nccc(-c2ccc3c(c2)C(=O)N(Cc2ccc(Cl)c(F)c2)C3)n1
IC50 [1]: 5.6 nM

Cc1cccc(CN2Cc3ccc(-c4ccnc(Nc5ccnn5C)n4)cc3C2=O)n1
IC50 [1]: > 1000 nM

Cn1cc(Nc2nccc(-c3ccc4c(c3)C(=O)N(C(CO)c3cccc(Cl)c3)C4)n2)cn1 (configuration not stated)
IC50 [7]: 4.1 nM
IC50 [1]: 1.2 nM
IC50 (K562): 3820 nM
IC50 (HCT-116 [8]): 201 nM
Activity (NCM460): Non-Toxic
IC50 (WM 266-4): 211 nM
IC50 (COLO 205): 227 nM
IC50 (SW626): 206 nM

O=C1c2cc(-c3ccnc(NC4CCCCC4)n3)ccc2CN1C(CO)c1cccc(Cl)c1 (configuration not stated)
IC50 [1]: 7.2 nM

O=C1c2cc(-c3ccnc(NC4CCOCC4)n3)ccc2CN1Cc1ccc(Cl)cc1
IC50 [1]: 35.6 nM

O=C1c2cc(-c3ccnc(NC4CCNCC4)n3)ccc2CN1C(CO)c1cccc(Cl)c1 (configuration not stated)
IC50 [1]: > 1000 nM

O=C1c2cc(-c3ccnc(NC4CCOCC4)n3)ccc2CN1Cc1ccc(F)c(Cl)c1
IC50 [1]: 2.9 nM

O=C1c2cc(-c3ccnc(NC4CCOCC4)n3)ccc2CN1C(CO)c1cccc(Cl)c1 (configuration not stated) [listing 2 of 2 here]
IC50 [7]: 1.5 nM
Activity (HCT-116 [12]): 0.12%
IC50 [1]: 0.7 nM
IC50 (K562): 3190 nM
Activity (HCT-116 [13]): 29.5%
Activity (HCT-116 [14]): 58%
IC50 (HCT-116 [8]): 155 nM
viability at 1 µM (HCT-116 [15]): 61.3%
Activity (HCT-116 [16]): 10.4%
Activity [17]: Non-Toxic
Activity (NCM460): Non-Toxic
IC50 (WM 266-4): 260 nM
inhibition in vivo at 50 mg/kg (HCT-116 [18]): 71%
IC50 (COLO 205): 194 nM
Activity (HCT-116 [19]): 27.7%
IC50 (SW626): 247 nM

Cn1nccc1Nc1nccc(-c2ccc3c(c2)C(=O)N(Cc2cccc(Cl)c2)C3)n1
IC50 [1]: 3.5 nM
IC50 (K562): 2870 nM

O=C1c2cc(-c3ccnc(Nc4ccc(F)cc4)n3)ccc2CN1Cc1cccc(Cl)c1
IC50 [1]: > 1000 nM
